The source of these data is ChEMBL document CHEMBL1122504, “Heterocyclic Quinones. 4. A new highly cytotoxic drug: 6,7-bis(1-aziridinyl)-5,8-quinazolinedione” (1983).

Several values for one entry are separate records, joined by “and”; a condition that tells them apart may be missing. Identical values can stand only once.

In the assay the test system is L1210. In words: Concentration that decreases the growth rate of the L1210 cells by 50% after 48 hr of culture. In kind it is functional. The settings on record: Mus musculus, L1210, 48 h; read-out: ID50 (the source's name). The essentials:
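L1210 leukemia cells cultured with increasing drug concentrations for 48 h at 37 °C under 5% CO2. Percentage inhibition of control growth was fitted by least-squares linear regression against log dose, and the concentration lowering control growth by 50% was estimated from the regression equation.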
Turning to `COC1=CC(=O)c2ncncc2C1=O`, the IC50 was 0.593 µg/mL and 3.12 µM.
The value for `COC1=C(Br)C(=O)c2ncncc2C1=O` was 0.889 µg/mL and 3.31 µM.
On to `O=C1C(N2CCCCC2)=CC(=O)c2ncncc21`, for which the IC50 is 0.359 µg/mL and 1.48 µM.
For the molecule `COC1=C(N)C(=O)c2ncncc2C1=O`, the IC50 was 0.215 µg/mL and 1.05 µM.
